Here are results for seven substances from publication PMC9826235 (Chembiochem, 2022).

The assay relates to monoclonal anti-HpTGEKP antibody. The format is binding, mouse. Conditions: gas phase complex dissociation; for TambΔSmg# / ΔGm0g# / ΔHm0g#: neutral and resting complex, Tamb 298 K, two measurement series except 02; for ΔHm0g# (approximate values in running text): text rounding of Table 3. Put shortly:
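Test phospho-hexapeptides and monoclonal antibody, each in 200 mM ammonium acetate, were mixed at a 3:1 peptide:antibody molar ratio. The mixtures were nano-electrosprayed, and multiply charged immune complex ions underwent gas phase dissociation; an unphosphorylated hexapeptide served as control. Data were duplicate series (mean, SD), fitted with a Boltzmann sigmoid. Enthalpies came from Arrhenius and Gibbs-Helmholtz plots taken at 1/Tamb.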

In the case of HpSGERP [compound 06], the “TambΔSmg#” value is -15.87 kcal/mol, the “ΔGm0g#” value was “+64.65 kJ/mol” and the “ΔHm0g#” value is -0.418 kcal/mol.
With HpTEEKP [compound 09], the “TambΔSmg#” value was -15.93 kcal/mol, the “ΔGm0g#” value is on record as “+64.64 kJ/mol”, the “ΔHm0g#” value is -0.485 kcal/mol and the “ΔHm0g# (approximate values in running text)” value is reported as “approx. −2.0 kJ/mol”.
Regarding HpTGEKL [compound 07], the “TambΔSmg#” value was -15.82 kcal/mol, the “ΔGm0g#” value is “+64.69 kJ/mol” and the “ΔHm0g#” value was -0.363 kcal/mol.
As for HpTGEKP [compound 01], the “TambΔSmg#” value was -15.8 kcal/mol, the “ΔGm0g#” value is listed as “+64.75 kJ/mol” and the “ΔHm0g#” value is -0.33 kcal/mol.
In the case of HpTGERP [compound 02], the “TambΔSmg#” value was -15.74 kcal/mol, the “ΔGm0g#” value is on record as “+64.79 kJ/mol” and the “ΔHm0g#” value was -0.261 kcal/mol.
In the case of HpTGKKP [compound 05], the “TambΔSmg#” value was -15.06 kcal/mol, the “ΔGm0g#” value is recorded as “+64.84 kJ/mol”, the “ΔHm0g#” value was “+1.81 kJ/mol” and the “ΔHm0g# (approximate values in running text)” value was “approx. +0.3 kJ/mol”.
The like results for HpTREKP [compound 10] were, in that order, -15.43 kcal/mol, “+64.83 kJ/mol”, “+0.28 kJ/mol” and “~+1.8 kJ/mol”.
